PAD4 inh – blocks human protein arginine deiminase 4; recombinant PAD4, RCA probe fluorescence polarization; inhibition, % at 6.36 µM; 330,000 compounds, 0.41% hits; AID 485272; Q9UM07;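 active = percent inhibition above a cutoff equal to the mean of all tested compounds plus 3 SD, cut at about 15% in these data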;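 also: 0% = PAD4 with RCA probe and DMSO and 100% = probe without PAD4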
HKDC1 inhibitor – inhibitors of human hexokinase HKDC1; 340,000 compounds, 0.16% hits; recombinant HKDC1, G6PDH/diaphorase resazurin coupled fluorescence; inhibition, % at 20 µM;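 active = inhibition above about 35% when tested at 20 µM, limit read from the data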;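 also: plate controls were DMSO wells with enzyme for no effect and DMSO wells lacking enzyme for full effect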
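Incubation: 90 min at room temperature in dark / Material: recombinant HKDC1 (HK5) hexokinase enzyme, produced in-house / Quantity: enzyme 5 µg/mL final / Compound: one dose of 20 µM, 1% DMSO / Reagent: glucose and ATP substrates / Buffer or medium: Tris pH 8.0 buffer with MgCl2, Tween-20, BSA, BME / Technique: resorufin fluorescence at 613 nm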
Fh CTSL1 inh – cathepsin L1 inhibition, PFM18AAP counter-screen; recombinant F. hepatica cathepsin L1, Z-Leu-Arg-MCA fluorescence; inhibition, % at 5.96 µM; 300,000 compounds, 0.49% hits; AID 1906;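 active = inhibition above the mean of all tested compounds plus 3 SD, set per screening campaign, cut at about 17% in these data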;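 also: 0% = plate median of test compound wells and 100% = 1 µM Z-Phe-Ala-diazomethylketone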
UCH37 inh – human UCH37 deubiquitinating enzyme inhibition | purified proteasome/UCH37, Ub-AMC cleavage fluorescence | 330,000 compounds, 0.33% hits | inhibition, % (concentration not given with the values) | Q9Y5K5;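 active = mean inhibition over replicate wells above about 20%, limit read from the data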;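 also: 0% = compound-free wells with enzyme and 100% = wells lacking proteasome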
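System: Proteasome-associated human UCH37 deubiquitinase; Input: 0.15 nM proteasome in added enzyme buffer; Also added: Ub-AMC substrate from 1 µM stock; Incubation: 30 min compound-proteasome preincubation then 25 min substrate reaction, room temperature; Detection: fluorescence, ex 355 nm, em 460 nm; Read-out: % inhibition of Ub-AMC cleavage fluorescence; Benchmarks: no-proteasome and no-compound wells.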
TDP2 absorb – TDP2 (human) inhibition, absorbance primary screen; AID 720702; O95551; recombinant TDP2, T5PNP hydrolysis, p-nitrophenol absorbance 415 nm; inhibition, % at 12.8 µM; 370,000 compounds, 0.34% hits;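 active = inhibition above the mean of all tested compounds plus 3 SD, set per campaign, cut at about 25% in these data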;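 also: 0% = DMSO with enzyme and 100% = buffer with substrate but no TDP2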
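System – recombinant human TDP2 · Quantity – TDP2 enzyme at 120 nM final · Doses – single concentration, 12.8 µM nominal, with 1% DMSO · Incubation – 2 h at 37 °C · Measured by – epi absorbance of p-nitrophenol freed from T5PNP by hydrolysis · Read-out – % inhibition relative to enzyme-containing and enzyme-free wells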
GSTO1 counter – GSTO1 inhibition, counter-screen for RBBP9 inhibitors. P78417. recombinant GSTO1, activity-based probe fluorescence polarization. inhibition, % at 5.96 µM. 300,000 compounds, 1.1% hits. AID 1974;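 active = inhibition above the campaign mean inhibition plus 3 SD, cut at about 35% in these data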;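 also: 0% = GSTO1-1 with DMSO and 100% = wells lacking GSTO1-1 enzyme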
GSTO1 inh conf – confirmation of human GSTO1 inhibitors; shares compounds with GSTO1 counter; recombinant GSTO1, probe fluorescence polarization; inhibition, % at 5.96 µM; 2,400 compounds, 54% hits;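 active = inhibition above the primary screen's cutoff, its mean inhibition plus 3 SD, cut at about 35% in these data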;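 also: loss of polarization as inhibitors block binding of rhodamine sulfonate ester activity probe; 0% = GSTO1 with DMSO and 100% = wells lacking GSTO1 enzyme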
PAD4 FP conf – confirmation of human PAD4 inhibitors; inhibition, % at 6.36 µM; recombinant PAD4, RCA probe fluorescence polarization; AID 488796; shares compounds with PAD4 inh; 1,200 compounds, 28% hits;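 active = mean inhibition across replicates above the hit cutoff set by the earlier primary screen, cut at about 15% in these data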;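 also: inhibitors block active-site labeling by the probe so polarization falls; 0% = PAD4 with probe and DMSO and 100% = probe without PAD4 enzyme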
An asterisk follows results filed as active; i = inactive; . = no result shown. An excerpt weighted towards active compounds, which were near 1.6% of everything screened.

SMILES	PAD4 inh	HKDC1 inhibitor	Fh CTSL1 inh	UCH37 inh	TDP2 absorb	GSTO1 counter	GSTO1 inh conf	PAD4 FP conf
Oc1cccc(C=NCc2ccccc2)c1O	21*	8	2	1	10	89*	12	0
O=C(C[n+]1ccc(C(=O)NN=Cc2ccc(O)cc2)cc1)c1ccccc1	.	.	.	11	.	.	.	.
Cc1ccc(C=NNC(=O)c2cccnc2)s1	.	.	.	1	.	.	.	.
Cc1c(O)c2ccccc2n(-c2ccccc2)c1=O	-2	4	-6	-9	-12	0	.	.
CC1=NN(c2ccc(Cl)cc2)C(=O)C1C(c1cccc(O)c1)c1c(C)[nH]n(-c2ccc(Cl)cc2)c1=O (centres undefined)	73*	20	5	-4	.	66*	56*	-4
Cc1ccc(C=Nc2ccc(N(C)C)cc2)o1	25*	15	0	8	14	83*	2	-9
COc1ccc(C(=O)Nc2ccc(O)c3ccccc23)cc1	-8	16	0	10	12	49*	6	.
Nc1scc2c(C(=O)N/N=C/c3ccc(Cl)cc3)nn(-c3ccccc3)c(=O)c12	-2	19	34*	.	24	45*	1	.
CN(C(=NS(=O)(=O)c1cccs1)c1ccccc1)c1ccc(O)cc1	.	.	.	2	.	.	.	.
COc1ccc(C=NNC(=O)c2ccc(N(C)S(=O)(=O)c3ccccc3)cc2)c(OC)c1	.	.	.	-6	.	.	.	.
N#CCCN(CCC#N)C(=O)C1c2ccccc2Oc2ccccc21	101*	-3	-3	.	7	52*	10	7
Cc1ccc2c(c1)cc(CN(Cc1cccs1)C(=O)c1ccco1)c1nnnn12	30*	-2	-2	2	-1	4	.	0
NC(=S)NN=Cc1c(O)ccc2ccccc12	.	.	.	3	.	.	.	.
C/C(C=NNC(=O)c1nn(C)c(C)c1Br)=C\c1ccccc1	.	.	.	4	.	.	.	.
COc1ccc(S(=O)(=O)n2oc(=O)cc2-c2ccccc2)cc1OC	3	0	2	2	11	40*	-1	.
CCc1n[nH]c(=S)n1N=Cc1ccc(-c2ccc(Br)cc2)o1	.	.	.	-3	.	.	.	.
CN(C)/C=N/NC(=O)c1ccccc1	-6	16	-2	.	-10	-4	.	.
N#CCSc1nnc(-c2sc3ccccc3c2Cl)o1	-5	12	1	1	-9	40*	33	.
Cc1cc(C)nc(SCc2ccc(C(=O)NN=Cc3cccc(O)c3O)cc2)n1	.	.	.	2	.	.	.	.
O=C(Cc1ccccc1)NCC(=O)NN=Cc1ccc(C(=O)O)cc1	.	.	.	5	.	.	.	.
CCOc1cc(/C=C2/C(=O)N(c3ccccc3)N=C2C)ccc1OC(=O)c1cccs1	54*	32	0	7	.	66*	4	2
CCOc1cc(C=NNC(=O)c2ccc(O)cc2)ccc1Oc1nc(Cl)ncc1F	.	.	.	1	.	.	.	.
CCC(=O)N=c1ccn(C2=Nc3ccccc3NC2=C(C#N)C#N)cc1	-4	-1	3	4	-25	63*	21	.
O=C(NCc1ccccn1)c1ccc2c(c1)N(Cc1ccccc1)CCS2	1	-1	3	-366	3	6	.	.
CCOC(=O)Cc1c(C)c2c(O)cc(O)cc2oc1=O	-3	8	-1	i	5	59*	0	.
